Experiments:
[1] = The compound was tested for cytotoxicity against BSC1 cell; type: functional, cell-based; settings: Cercopithecidae, BSC-1
Procedure, shortened: (§1)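 Visual cytotoxicity was scored on uninfected cells in the plaque-reduction plates: BSC-1 (HSV-1 assay) or HFF (HCMV assay), both grown in MEM(E) with 10% FBS. Cells were examined at 35- and 60-fold magnification and scored 0 to 4+ on the day of staining for plaque counting. The highest concentration tested was 100 μM.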

Cytomegalovirus = assay: Inhibitory activity against human cytomegalovirus determined by plaque reduction assay; type: functional, organism-based; settings: Human betaherpesvirus 5
Human alphaherpesvirus 1 = assay: Antiviral activity against Herpes simplex virus type 1 determined by plaque reduction assay; type: functional, organism-based
HFF = assay: The compound was tested for cytotoxicity against human foreskin fibroblast cell; type: functional, cell-based; procedure, shortened: as §1
[2] = Average percent inhibition of DNA, RNA, and protein synthesis determined in KB cells; type: functional, cell-based; settings: Homo sapiens
Procedure, shortened: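 KB cells (human oral epidermoid carcinoma) grown in MEM(H) with 5% FBS. Cytotoxicity was measured as inhibition of radioactive precursor incorporation into DNA, RNA and protein. An I50 for each was obtained by linear regression against log concentration, and the three I50 values were averaged. The highest concentration tested was 100 μM.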

[3] = The compound was tested for cytotoxicity against BSC-1 cells; type: functional, cell-based; settings: Cercopithecidae; procedure, shortened: as §1

| SMILES | IC50 (Cytomegalovirus) [µM] | IC50 (Human alphaherpesvirus 1) [µM] | IC50 [2] [µM] | IC50 [1] [µM] | IC50 (HFF) [µM] | IC50 [3] [µM] |
| --- | --- | --- | --- | --- | --- | --- |
| CS(=O)(=O)c1nc(N)c2ccn(COCCO)c2n1 | > 100 | > 100 | – | > 100 | > 100 | – |
| CSc1nc(Cl)c2ccn(COCCOC(C)=O)c2n1 | > 100 | > 100 | 33 | – | 100 | > 100 |
| CSc1nc(Cl)c2ccn(COCCO)c2n1 | > 100 | > 100 | – | > 100 | 30 | – |
| CC(=O)Nc1nc(Cl)c2ccn(COCCO)c2n1 | > 100 | > 100 | 112 | > 100 | > 100 | – |
| CC(=O)OCCOCn1ccc2c(Cl)nc(Cl)nc21 | 40 | > 100 | – | > 100 | 100 | – |
| OCCOCn1ccc2c(Cl)nc(Cl)nc21 | 37 | > 100 | – | > 100 | 100 | – |
| Nc1nc2c(ncn2COCCO)c(=O)[nH]1 [ACYCLOVIR] | 63 | – | > 100 | > 100 | > 100 | – |
| Nc1nc2c(ncn2COC(CO)CO)c(=O)[nH]1 [GANCICLOVIR] | 8.8 | – | 1000 | > 100 | > 100 | – |

Continued, in another order:

| IC50 (Cytomegalovirus) [µM] | IC50 (Human alphaherpesvirus 1) [µM] | IC50 [2] [µM] | SMILES | IC50 [1] [µM] | IC50 (HFF) [µM] | IC50 [3] [µM] |
| --- | --- | --- | --- | --- | --- | --- |
| > 100 | > 100 | – | COc1nc(N)c2ccn(COCCO)c2n1 | > 100 | > 100 | – |
| > 100 | > 100 | – | CSc1nc(N)c2ccn(COCCO)c2n1 | > 100 | > 100 | – |
| > 100 | > 100 | > 100 | Nc1ncnc2c1ccn2COCCO | > 100 | > 100 | – |
| > 100 | > 100 | – | Nc1nc(Cl)nc2c1ccn2COCCO | > 100 | > 100 | – |
| > 100 | > 100 | – | Nc1nc(N)c2ccn(COCCO)c2n1 | > 100 | > 100 | – |
| > 100 | > 100 | – | Nc1nc(O)nc2c1ccn2COCCO | > 100 | > 100 | – |
